Measurements reported in ChEMBL document CHEMBL1154400, “Pharmacokinetics of single- and multiple-dose oral clarithromycin in soft tissues determined by microdialysis” (Antimicrob Agents Chemother, 2007).

Legend:
[1] = Cmax in fasting human plasma at 250 mg, po; format: ADME, organism-based; design: dose 250 mg, route oral
Outline: (§1)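 Healthy male volunteers aged 25-37 y, fasting; single oral 250 mg tablet after 60-min probe equilibration. Microdialysis probes in skeletal muscle and subcutaneous adipose tissue, perfused with Ringer's at 1.5 µl/min; dialysate and antecubital venous blood sampled every 20 min to 4 h, then every 30 min to 8 h. HPLC assay. Interstitial concentration = 100 x Cdialysate/recovery.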

[2] = Terminal half life in human interstitial-space fluid of skeletal muscle at 500 mg, po, bid for 3 to 5 days; format: ADME, organism-based, Muscle tissue; settings: read-out: beta t1/2 (converted)
Outline: (§2)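 Oral clarithromycin 500 mg b.i.d. for 3-5 days, starting 12 h after a single 250 mg dose; last dose given supervised on the morning of day 2 after a baseline blood draw and a 2-h trough dialysate. Sampling as on day 1: microdialysis of muscle and adipose tissue plus venous plasma over 8 h, HPLC. Dialysate concentrations corrected for individual recovery.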

[3] = AUC (0 to 24 hrs) in fasting human plasma at 250 mg, po; format: ADME, organism-based; design: dose 250 mg, time < 24 hr, route oral; outline: as §1
Homo sapiens [4] = assay: Volume of distribution at terminal phase in fasting human plasma at 250 mg, po; format: ADME, organism-based; settings: in vivo
Outline: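 Single oral 250 mg tablet given to fasting healthy male volunteers (n=7, 25–37 y). Venous plasma (lithium heparin) was sampled every 20 min over 0–4 h and every 30 min over 4–8 h, then analysed by reverse-phase HPLC. Vz = dose × F/(AUC0-∞ × kel), with bioavailability F set at 55%. AUC was calculated by the linear trapezoidal rule.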

[5] = Drug uptake in human Skeletal muscles assessed as in vivo drug recovery by microdialysis; format: ADME, organism-based, Muscle tissue
Outline: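 Retrodialysis after the 8-h sampling: clarithromycin 5 mg/liter added to the Ringer's perfusate (1.5 µl/min). Recovery (%) = 100 - 100 x Cdialysate/Cperfusate, taken as the mean of two measurements per subject, in muscle and adipose tissue probes.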

Homo sapiens [6] = assay: Free AUC (0 to 8 hrs) in human plasma at 500 mg, po, bid for 3 to 5 days; format: ADME, organism-based; settings: in vivo
Outline: (§3)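 Free plasma concentrations obtained by applying each volunteer's measured protein binding to total plasma concentrations, measured by HPLC after the 250 mg single dose or the 500 mg b.i.d. steady-state dose, with sampling over 8 h.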

[7] = AUC (0 to 8 hrs) in fasting human plasma at 250 mg, po; format: ADME, organism-based; design: dose 250 mg, time < 8 hr, route oral; outline: as §1
Homo sapiens [8] = assay: Free AUC (0 to 8 hrs) in fasting human plasma at 250 mg, po; format: ADME, organism-based; settings: in vivo; outline: as §3
[9] = Tmax in fasting human plasma unbound fraction at 250 mg, po; format: ADME, organism-based; outline: as §3
[10] = Ratio of AUC (0 to 24 hrs) in fasting human interstitial-space fluid of skeletal muscle to free AUC (0 to 24 hrs) in fasting human plasma at 250 mg, po; format: ADME, organism-based; settings: read-out: Ratio AUC
Outline: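 AUC0-8, AUC0-12 and AUC0-24 by the linear trapezoidal rule. Values at 12 h and 24 h extrapolated as C8 x e^(-kel x t) from the 8-h concentration. At steady state, AUC0-24 = AUC0-12 x 2. Tissue-to-free-plasma ratios use free plasma AUC, from each subject's own protein binding.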

[11] = Tmax in human interstitial-space fluid of skeletal muscle at 500 mg, po, bid for 3 to 5 days; format: ADME, organism-based, Muscle tissue; outline: as §2
[12] = AUC (0 to 24 hrs) in fasting human interstitial-space fluid of subcutaneous adipose tissue at 250 mg, po; format: ADME, organism-based; outline: as §1
[13] = AUC (0 to 8 hrs) in fasting human interstitial-space fluid of skeletal muscle at 250 mg, po; format: ADME, organism-based, Muscle tissue; design: time < 8 hr, dose 250 mg, route oral; outline: as §1
[14] = AUC (0 to 8 hrs) in human interstitial-space fluid of subcutaneous adipose tissue at 500 mg, po, bid for 3 to 5 days; format: ADME, organism-based; outline: as §2
[15] = Tmax in human interstitial-space fluid of subcutaneous adipose tissue at 500 mg, po, bid for 3 to 5 days; format: ADME, organism-based; outline: as §2
[16] = Cmax in fasting human interstitial-space fluid of subcutaneous adipose tissue at 250 mg, po; format: ADME, organism-based; outline: as §1
[17] = Tmax in fasting human interstitial-space fluid of subcutaneous adipose tissue at 250 mg, po; format: ADME, organism-based; outline: as §1
[18] = Cmax in fasting human interstitial-space fluid of skeletal muscle at 250 mg, po; format: ADME, organism-based, Muscle tissue; design: dose 250 mg, route oral; outline: as §1
[19] = AUC (0 to 24 hrs) in human interstitial-space fluid of subcutaneous adipose tissue at 500 mg, po, bid for 3 to 5 days; format: ADME, organism-based; outline: as §2
[20] = Cmax in human interstitial-space fluid of skeletal muscle at 500 mg, po, bid for 3 to 5 days; format: ADME, organism-based, Muscle tissue; design: dose 500 mg, route oral; outline: as §2
Homo sapiens [21] = assay: Free Cmax in fasting human plasma at 250 mg, po; format: ADME, organism-based; settings: in vivo; outline: as §3
[22] = Tmax in fasting human plasma at 250 mg, po; format: ADME, organism-based; outline: as §1
[23] = AUC (0 to 8 hrs) in fasting human interstitial-space fluid of subcutaneous adipose tissue at 250 mg, po; format: ADME, organism-based; outline: as §1
Homo sapiens [24] = assay: Free AUC (0 to 24 hrs) in human plasma at 500 mg, po, bid for 3 to 5 days; format: ADME, organism-based; settings: in vivo; outline: as §3
[25] = Total clearance in human plasma at 500 mg, po, bid for 3 to 5 days; format: ADME, organism-based
[26] = Terminal half life in human plasma unbound fraction at 500 mg, po, bid for 3 to 5 days; format: ADME, organism-based; settings: read-out: beta t1/2 (converted); outline: as §3

Question: What does the source list for `CC[C@H]1OC(=O)[C@H](C)[C@@H](O[C@H]2C[C@@](C)(OC)[C@@H](O)[C@H](C)O2)[C@H](C)[C@@H](O[C@@H]2O[C@H](C)C[C@H](N(C)C)[C@H]2O)[C@](C)(OC)C[C@@H](C)C(=O)[C@H](C)[C@@H](O)[C@]1(C)O` [CLARITHROMYCIN]?
Answer: Cmax [1]: 1090 ng/mL; half-life [2]: 3.8 h; AUC(0-t) at 24 h [3]: 4450 ng·h/mL; Vbeta (Homo sapiens [4]): 94 L; Activity [5]: 54.3%; fAUC (Homo sapiens [6]): 2260 ng·h/mL; AUC(0-t) at 8 h [7]: 3630 ng·h/mL; fAUC (Homo sapiens [8]): 990 ng·h/mL; Tmax [9]: 2.6 h; Kp uu [10]: 0.42; Tmax [11]: 3.8 h; AUC(0-t) [12]: 350 ng·h/mL; AUC(0-t) at 8 h [13]: 290 ng·h/mL; AUC [14]: 840 ng·h/mL; Tmax [15]: 4 h; Cmax [16]: 70 ng/mL; Tmax [17]: 3 h; Cmax [18]: 80 ng/mL; AUC [19]: 2220 ng·h/mL; Cmax [20]: 230 ng/mL; fCmax (Homo sapiens [21]): 0.31 mg/L; Tmax [22]: 2.6 h; AUC(0-t) [23]: 240 ng·h/mL; fAUC (Homo sapiens [24]): 5850 ng·h/mL; CL/F [25]: 312 mL/min; half-life [26]: 3.7 h
